Reference: ChEMBL document CHEMBL1153940, “Anthranilic acid based CCK1 receptor antagonists: blocking the receptor with the same 'words' of the endogenous ligand” (Bioorg Med Chem, 2009)

Tests used:
[1] = biological target: T1, Cholecystokinin receptor type A (Rattus norvegicus, UniProt P30551); assay: Displacement of [125I]BH-CCK8 from CCK1 receptor in Sprague-Dawley rat pancreatic acinar cells
T1 sequence (P30551 whole entry): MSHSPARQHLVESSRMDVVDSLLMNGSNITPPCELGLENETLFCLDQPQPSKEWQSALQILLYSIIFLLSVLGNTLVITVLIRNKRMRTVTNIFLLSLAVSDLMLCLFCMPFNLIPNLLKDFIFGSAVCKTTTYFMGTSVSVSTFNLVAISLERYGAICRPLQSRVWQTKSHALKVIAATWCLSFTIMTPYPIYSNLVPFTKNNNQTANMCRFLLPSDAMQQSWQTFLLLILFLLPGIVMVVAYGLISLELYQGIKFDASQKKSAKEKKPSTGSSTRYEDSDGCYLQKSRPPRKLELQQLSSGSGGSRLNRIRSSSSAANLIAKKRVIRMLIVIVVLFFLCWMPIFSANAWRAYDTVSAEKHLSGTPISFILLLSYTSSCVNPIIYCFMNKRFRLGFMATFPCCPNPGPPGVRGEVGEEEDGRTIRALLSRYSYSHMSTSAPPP
Procedure, shortened: (§1)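 Pancreatic acini were obtained by enzymatic digestion from male Sprague Dawley rats fasted 18–24 h with water allowed. Cells were incubated with 25 pM (final) [125I]BH-CCK-8 and competitors at 37 °C for 30 min with shaking. The reaction was stopped with ice-cold Hepes-Ringer (1% BSA, soybean trypsin inhibitor, pH 7.4), then centrifuged 5 min at 12,500g, and pellet radioactivity was measured.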

[2] = test system: Gastrin/cholecystokinin type B receptor (Cavia porcellus); assay: Displacement of [125I]BH-CCK8 from CCK2 receptor in Hartley guinea pig cerebral cortex at 10 uM
[3] = biological target: T2, Cholecystokinin receptor type A (Rattus norvegicus) (UniProt P30551); assay: Displacement of [125I]BH-CCK8 from CCK1 receptor in Sprague-Dawley rat pancreatic acinar cells at 3 uM; procedure, shortened: as §1
T2 sequence (whole entry): T1 sequence (P30551 whole entry)

[4] = test system: Gastrin/cholecystokinin type B receptor (Cavia porcellus); assay: Displacement of [125I]BH-CCK8 from CCK2 receptor in Hartley guinea pig cerebral cortex at 30 uM
[5] = biological target: Gastrin/cholecystokinin type B receptor (Cavia porcellus, UniProt H0VZC5); assay: Displacement of [125I]BH-CCK8 from CCK2 receptor in Hartley guinea pig cerebral cortex
Sequence of Gastrin/cholecystokinin type B receptor (H0VZC5 1-426): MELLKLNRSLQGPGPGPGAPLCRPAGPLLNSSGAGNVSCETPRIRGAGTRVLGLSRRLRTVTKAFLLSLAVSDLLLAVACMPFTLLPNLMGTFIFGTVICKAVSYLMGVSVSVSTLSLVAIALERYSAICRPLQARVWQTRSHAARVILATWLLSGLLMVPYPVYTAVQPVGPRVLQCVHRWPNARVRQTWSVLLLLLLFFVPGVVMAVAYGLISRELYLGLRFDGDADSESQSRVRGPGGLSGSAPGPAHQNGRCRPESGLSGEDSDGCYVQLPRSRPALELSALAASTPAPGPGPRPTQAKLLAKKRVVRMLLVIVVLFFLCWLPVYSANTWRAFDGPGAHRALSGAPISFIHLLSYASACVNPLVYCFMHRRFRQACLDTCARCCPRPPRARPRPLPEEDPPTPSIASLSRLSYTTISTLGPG

[6] = biological target: T2, Cholecystokinin receptor type A (Rattus norvegicus); assay: Displacement of [125I]BH-CCK8 from CCK1 receptor in Sprague-Dawley rat pancreatic acinar cells at 10 uM; procedure, shortened: as §1
[7] = biological target: T3, Cholecystokinin receptor type A (Cavia porcellus) (UniProt Q63931); assay: Antagonist activity against CCK1 receptor in Hartley guinea pig gallbladder assessed as inhibition of CCK-8- stimulated contraction at 1 uM; type: functional
T3 sequence (whole entry): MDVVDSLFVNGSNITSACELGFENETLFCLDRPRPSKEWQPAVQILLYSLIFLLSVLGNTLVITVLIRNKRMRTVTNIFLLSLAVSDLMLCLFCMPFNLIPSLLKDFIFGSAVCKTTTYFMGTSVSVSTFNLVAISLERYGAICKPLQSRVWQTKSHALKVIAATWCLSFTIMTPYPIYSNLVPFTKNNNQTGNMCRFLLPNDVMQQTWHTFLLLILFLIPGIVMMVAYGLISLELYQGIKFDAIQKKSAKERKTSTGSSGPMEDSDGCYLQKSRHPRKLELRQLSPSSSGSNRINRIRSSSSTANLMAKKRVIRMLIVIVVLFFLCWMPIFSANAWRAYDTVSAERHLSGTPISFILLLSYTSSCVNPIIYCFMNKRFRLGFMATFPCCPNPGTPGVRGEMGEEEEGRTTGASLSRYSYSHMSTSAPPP
Procedure, shortened: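 Circular smooth-muscle strips (about 3 × 15 mm) hung in organ baths of Krebs–Henseleit at 32 °C, gassed 95% O2–5% CO2, and equilibrated 60 min with washes every 15 min. Antagonist or vehicle was applied 5 min before a submaximal (70–80%) CCK-8 concentration. Isometric contraction was recorded and activity expressed as percent inhibition of agonist contraction.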

[8] = test system: Gastrin/cholecystokinin type B receptor (Cavia porcellus); assay: Displacement of [125I]BH-CCK8 from CCK2 receptor in Hartley guinea pig cerebral cortex at 1 uM

Row | Structure (SMILES) | IC50 [1] [nM] | Activity [2] [%] | further results
1 | CC(C)C(NC(=O)c1ccccc1NC(=O)c1cc2ccccc2[nH]1)C(=O)O (racemic) | 288 |  | 
2 | O=C(Nc1ccccc1C(=O)NCCc1ccccc1)c1cc2ccccc2[nH]1 |  | < 20 | Activity [3]: < 20%
3 | O=C(Nc1ccccc1C(=O)NC(CO)Cc1ccccc1)c1cc2ccccc2[nH]1 (racemic) |  |  | Activity [3]: 32%
4 | CCCCCN(CCCCC)C(=O)C(Cc1ccccc1)NC(=O)c1ccccc1NC(=O)c1cc2ccccc2[nH]1 (stereo unspecified) |  |  | Activity [3]: < 20%; Activity [4]: < 20%
5 | CSCCC(NC(=O)c1ccccc1NC(=O)c1cc2ccccc2n1C)C(=O)O (racemic) | 92 | < 20 | 
6 | CC(C)C[C@@H](NC(=O)c1ccccc1NC(=O)c1cc2ccccc2[nH]1)C(=O)O | 46 |  | IC50 [5]: 14700 nM
7 | O=C(Nc1ccccc1C(=O)NC(Cc1ccccc1)C(=O)O)c1cc2ccccc2[nH]1 (stereo unspecified) | 197 |  | IC50 [5]: 16400 nM
8 | CCOC(=O)C(Cc1ccccc1)NC(=O)c1ccccc1NC(=O)c1cc2ccccc2[nH]1 (racemic) |  |  | Activity [3]: 20%; Activity [4]: < 20%
9 | CC(NC(=O)c1ccccc1NC(=O)c1cc2ccccc2[nH]1)C(=O)O (racemic) | 3240 | < 20 | 
10 | O=C(O)CCC(NC(=O)c1ccccc1NC(=O)c1cc2ccccc2[nH]1)C(=O)O (racemic) |  | < 20 | Activity [6]: < 20%
11 | CSCC[C@H](NC(=O)c1ccccc1NC(=O)c1cc2ccccc2[nH]1)C(=O)O | 2750 |  | Activity [4]: 31%
12 | O=C(O)CCCNC(=O)c1ccccc1NC(=O)c1cc2ccccc2[nH]1 |  |  | Activity [3]: < 20%; Activity [4]: < 20%
13 | O=C(O)CCNC(=O)c1ccccc1NC(=O)c1cc2ccccc2[nH]1 |  |  | Activity [3]: < 20%; Activity [4]: < 20%
14 | O=C(Nc1ccccc1C(=O)NC(Cc1ccc(OCc2ccccc2)cc1)C(=O)O)c1cc2ccccc2[nH]1 (racemic) | 1160 | < 20 | 
15 | O=C(Nc1ccccc1C(=O)NC(Cc1ccc(O)cc1)C(=O)O)c1cc2ccccc2[nH]1 (racemic) | 2070 |  | 
16 | O=C(O)CNC(=O)c1ccccc1NC(=O)c1cc2ccccc2[nH]1 | 5520 |  | 
17 | CC(Cc1ccccc1)NC(=O)c1ccccc1NC(=O)c1cc2ccccc2[nH]1 (racemic) | 3150 | < 20 | 
18 | O=C(O)CC(Cc1ccccc1)NC(=O)c1ccccc1NC(=O)c1cc2ccccc2[nH]1 (racemic) |  |  | IC50 [5]: 16900 nM; Activity [6]: 25%
19 | O=C(Nc1ccccc1C(=O)NCCc1c[nH]c2ccccc12)c1cc2ccccc2[nH]1 |  | < 20 | Activity [3]: < 20%
20 | CSCCC(NC(=O)c1ccccc1NC(=O)c1cc2ccccc2[nH]1)C(=O)O (stereo unspecified) | 52 | < 20 | inhibition [7]: 100%
21 | O=C(O)CC(NC(=O)c1ccccc1NC(=O)c1cc2ccccc2[nH]1)C(=O)O (racemic) |  |  | Activity [8]: < 20%; Activity [6]: < 20%
22 | CSCC[C@@H](NC(=O)c1ccccc1NC(=O)c1cc2ccccc2[nH]1)C(=O)O | 27 |  | IC50 [5]: 11400 nM
23 | O=C(Nc1ccccc1C(=O)NC(Cc1c[nH]c2ccccc12)C(=O)O)c1cc2ccccc2[nH]1 (racemic) | 445 |  | 
24 | NC(=O)C(Cc1ccccc1)NC(=O)c1ccccc1NC(=O)c1cc2ccccc2[nH]1 (racemic) | 8530 | < 20 | 
25 | CC(C)CC(NC(=O)c1ccccc1NC(=O)c1cc2ccccc2[nH]1)C(=O)O (racemic) | 83 |  | inhibition [7]: 100%
